Screen size: about 310,000 compounds; about 1,400 (0.45%) were called active.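 Rule for the calls: active = calcium response B-score plate-corrected fluorescence ratio at least 3 library SD, with starting fluorescence B-score inside 5 SD; inactive = the rest.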 The entries come from a sample that favours actives as a whole.

Sequence of Mas-related G-protein coupled receptor member X1 (Homo sapiens) (Q96LB2 whole entry, looked up): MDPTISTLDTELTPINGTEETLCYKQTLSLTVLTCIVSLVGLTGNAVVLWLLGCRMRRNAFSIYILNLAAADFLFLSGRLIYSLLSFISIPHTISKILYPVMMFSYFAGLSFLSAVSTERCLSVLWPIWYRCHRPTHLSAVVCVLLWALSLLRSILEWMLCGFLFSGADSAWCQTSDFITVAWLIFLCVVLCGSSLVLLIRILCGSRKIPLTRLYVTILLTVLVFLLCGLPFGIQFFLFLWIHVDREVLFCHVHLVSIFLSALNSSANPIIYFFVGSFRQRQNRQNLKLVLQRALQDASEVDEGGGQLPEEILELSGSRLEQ

The assay addresses Mas-related G-protein coupled receptor member X1 (Homo sapiens) (UniProt Q96LB2). Briefly: agonists of human MrgX1 receptor, primary screen, HEK293 cells, Fluo-4 calcium flux (AID 588627).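 For B-score: B-score of the peak-minus-trough calcium fluorescence change over baseline.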 Conditions: Fluo-4 calcium fluorescence, agonist mode, at 10 µM; hits give high values. The procedure, abridged: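 System: HEK293 cells stably expressing human MrgX1 receptor; Dosing: test compound in the initial addition of three; Schedule: overnight plating, then 30 min 37 °C plus 30 min room-temperature dye loading; Detection: kinetic calcium dye fluorescence, Fluo-4 NW; Controls: per-plate positive and negative controls for Z′ factor.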
Background: Calcium assays in cells follow changes in intracellular calcium, usually with a dye or a luminescent sensor.
For the molecule `CCC(=O)c1cn(CCOc2ccccc2OC)c2ccccc12`, the B-score result is “inactive”. The value for `COc1cc(/C=C2/C(=O)NN(c3ccc(F)cc3)C2=O)cc([N+](=O)[O-])c1O` was “inactive”; that for `C/C(=N\Nc1cccc(C(=O)O)c1)c1ccc2c(c1)Nc1ccccc1S2` was “inactive”; that for `COc1ccc(S(=O)(=O)N2CCN(c3ncnc4c(-c5ccccc5)nsc34)CC2)cc1` was “inactive”. Next, `COc1ccc(OC)c(NC(=O)c2ccc3c(c2)C(=O)N(c2ccc(OC(C)=O)cc2)C3=O)c1`: “inactive”; `COc1ccc2c(c1)OC(O)(C(F)(F)C(F)F)CC2=O` (stereo unspecified): 79.7 (active). The value for `O=C(Nc1ccc(Cl)cc1)C1c2cccc[n+]2CC(=O)N1Cc1ccc2c(c1)OCO2` (stereo unspecified) was “inactive”. As to `CC1CCCCC1NC(=O)CN1CCC(O)(c2ccc3c(c2)OCO3)CC1` (stereo unspecified), the B-score result was “inactive”. The value for `CC(=O)N1c2ccccc2N(Cc2ccc([N+](=O)[O-])cc2)C(=O)C1(C)C` was “inactive”.

Take `O=c1c2cc(Br)ccc2nc(-c2cccc(Cl)c2)n1O`: the B-score is 67.7 (active). As to `COc1ccc(C(=O)NC(=S)NC2CCCCC2)cc1`, the B-score entry is “inactive”. Next, `COc1cccc(CN(C)CC(O)COC(c2ccccc2)c2ccccc2C)c1` (stereo unspecified): “inactive”; `Cc1nc(N)nc(SCc2ccc([N+](=O)[O-])cc2)c1N`: “inactive”. Next, `Cc1cc(C(=O)NNC(=S)Nc2ccccc2C)cs1`: “inactive”; `Cc1cccc(N(C)C(=O)CN2C(=O)COc3ccc(S(=O)(=O)N4CCCCCC4)cc32)c1`: 46.3 (active); `CCOCCCNC(=S)Nc1ccc2nc(N3CCN(CC)CC3)cc(C)c2c1`: “inactive”.

Turning to `O=C1Nc2cc(C(=O)N3CCN(c4ccc(F)cc4)CC3)ccc2NC1CSCc1cccc(F)c1` (stereo unspecified), the B-score was 28.7 (active). The value for `Cc1cccc(-c2nc3c(c(SCC(=O)N4CCOCC4)n2)CCCC3)c1` was “inactive”; that for `CCOc1ccc(Br)cc1CSC(=N)N` was “inactive”. The value for `CCOC(=O)c1[nH]c2ccccc2c1N=C(C)N(CC)CC` was “inactive”; that for `COc1ccc(N(CC(=O)N2CCCCCC2)S(=O)(=O)c2ccccc2)cc1` was “inactive”. Consider `C#CCOCCOCCOCCNc1nc(N2CCN(C(=O)CCCCCCCCCCNC(=O)[C@H]([C@@H](C)CC)n3cc(CCCCN=C(N)N)nn3)CC2)nc(N2CCN(C(=O)CCCCCCCCCCNC(=O)[C@H](CO)n3cc(CCCSC)nn3)CC2)n1`, for which the B-score entry was “inactive”. Next, `O=C1C(=O)N(CC2COc3ccccc3O2)c2ccccc21` (stereo unspecified): 56 (active). Next, `CN(C)Cc1c(C#N)c2ccccc2n1C`: “inactive”; `COc1ccc(CNc2ccc3c(c2)CCC3)cc1OC`: “inactive”; `O=C(NCc1cccnc1)c1cnc2ccccc2n1`: “inactive”.

For `CN(C)c1ccnc2sc(C(=O)c3ccccc3)c(N)c12`, the B-score result was “inactive”. Next, `O=C(CC1SCCNC1=O)Nc1ccc(Cl)c(Cl)c1` (stereo unspecified): “inactive”.

In the case of `COc1ccccc1NC(=O)C1=C(C)Nc2nnnn2C1c1cccc(Br)c1` (stereo unspecified), the B-score entry was “inactive”.

`COc1ccc(OC)c(C(=O)c2ccc(C(=O)O)cc2)c1`: the B-score entry was “inactive”.

`CCCCN(C)CCCNC(=O)c1cc(-c2cccs2)nc2ccccc12`: the B-score result was “inactive”.

Turning to `CCN1/C(=C\c2ccc3ccccc3[n+]2CC)Sc2cc(C)ccc21`, the B-score result was “inactive”. With `Cn1c(Cn2nnc3ccccc32)nnc1SCC(=O)c1ccccc1F`, the B-score entry is “inactive”. The value for `Cc1ccc(NC(=O)c2ccn(C(=O)Nc3ccccc3)n2)c(C)c1` was “inactive”; that for `Cc1ccc(C(=O)NNC(=O)C(C)Oc2ccc3ccccc3c2)o1` (stereo unspecified) was “inactive”. The value for `CCCCN(C(=O)CCNC(=O)NC12CC3CC(CC(C3)C1)C2)c1c(N)n(CCCC)c(=O)[nH]c1=O` was “inactive”. Next, `CCOC(=O)c1[nH]c2ccc(C)cc2c1N=C(C)N(C)C`: 44.7 (active); `COc1ccc2[nH]cc(CCN3C(=O)c4ccc(C(=O)O)cc4C3=O)c2c1`: “inactive”; `NC(N)=N/N=C/c1ccc(Cl)c([N+](=O)[O-])c1`: 28.4 (active). Regarding `C=CCn1c(=NC(=O)c2cccs2)sc2cc(NC(C)=O)ccc21`, the B-score entry is “inactive”. Next, `CN(C)/N=C/c1cc(Cl)cc([N+](=O)[O-])c1O`: “inactive”. Take `CCCCn1c(N)c(N(CCOC)C(=O)c2cccc(S(=O)(=O)N3CCCCC3)c2)c(=O)[nH]c1=O`: the B-score result was “inactive”. Next, `COc1ccc(NC(=O)CC2C(=O)NC3CCCCC3N2C(=O)c2ccc(F)cc2)cc1` (stereo unspecified): “inactive”; `CCOC(=O)CNC(=O)/C(=C\c1ccc(F)cc1)NC(=O)c1ccccc1`: “inactive”. The value for `CC[n+]1cc(C)ccc1/C=C/c1ccc(N(C)C)cc1` was 27.3 (active).

For the molecule `Cn1c2ccccc2c(=O)c2c(=O)n(Cc3ccco3)c(COc3ccccc3)nc21`, the B-score result is “inactive”. The value for `Cc1ccc(-c2ccc(/C=N/NC(=O)CN3CCOCC3)o2)cc1[N+](=O)[O-]` was “inactive”; that for `COc1ccccc1N(CC(=O)N1CCCCC1)S(=O)(=O)c1ccccc1` was 50 (active); that for `Cc1ncoc1C(=O)N1CCCC(C(=O)c2ccc3c4c(cccc24)CC3)C1` (stereo unspecified) was “inactive”. Next, `CCN(CC)C(=O)C(=O)Nc1cccc(Br)c1`: “inactive”. The value for `CS(=O)(=O)N(CC(=O)N1CCCC1)Cc1ccccc1` was “inactive”. For `CS(=O)(=O)N(CC(=O)N1CCc2ccccc2C1)c1ccc(Br)cc1`, the B-score result was “inactive”.

Regarding `CCCCC(=O)NNC(=S)NC(=O)C(c1ccccc1)c1ccccc1`, the B-score was 145 (active). The value for `CC(C)CN(Cc1c(O)ccc2c(=O)c(-c3ccccc3)coc12)CC(C)C` was “inactive”; that for `O=C(CSC1=NS(=O)(=O)c2cc(F)ccc2N1)Nc1ccccc1F` was “inactive”; that for `O=C(CSc1nnc(-c2c[nH]c3ccccc23)n1-c1ccc(F)cc1)NCc1ccco1` was “inactive”. The value for `CC(C)OC(=O)CN1C(=O)C(=O)c2ccccc21` was “inactive”; that for `C#CCOCCOCCOCCNc1nc(N2CCN(C(=O)CCCCCCCCCCNC(=O)[C@H](CCCCN)n3cc(C)nn3)CC2)nc(N2CCN(C(=O)CCCCCCCCCCNC(=O)[C@H](CO)n3cc(CCCSC)nn3)CC2)n1` was 29.2 (active). The value for `CCC1(c2ccccc2)NC(=O)N(CC(=O)c2ccc3c(c2)OCO3)C1=O` (stereo unspecified) was “inactive”. On to `COC(=O)C1=C(C(=O)OC)C(c2cc([N+](=O)[O-])ccc2O)c2sc(=O)[nH]c2S1` (stereo unspecified), for which the B-score entry is “inactive”.

On to `CC(=O)N/C(=C/c1ccc(Cl)cc1)C(=O)NCCc1c[nH]c2ccccc12`, for which the B-score entry was “inactive”. Regarding `CC(=O)c1ccc(N=C2SCCCN2C(=O)C2CCCCC2)cc1`, the B-score entry is “inactive”. The value for `Cc1sc2ncn(CC(=O)NCCN(C)C)c(=O)c2c1S(=O)(=O)N1CCC(C)CC1` was “inactive”; that for `Cc1c(C)c2c(OCC(=O)N[C@@H](C(=O)O)c3ccccc3)cc3c(c2oc1=O)CCC(C)(C)O3` was 43.9 (active).

Regarding `COc1cc(/C=C2/SC(=S)N(Cc3ccccc3)C2=O)cc(OC)c1O`, the B-score entry was “inactive”.

Consider `COc1ccc(CCNc2ncnc3c2nnn3Cc2ccccc2)cc1`, for which the B-score entry was “inactive”. Next, `CC(C)N(c1ccccc1)c1ncnc(NCCC(=O)O)c1[N+](=O)[O-]`: “inactive”; `O=C(Cc1ccc(Cl)c(Cl)c1)Nc1ccc(SC(F)F)cc1`: “inactive”.

Take `CC1CCCCN1S(=O)(=O)c1ccc(C(=O)Nc2nnc(-c3cccs3)o2)cc1` (stereo unspecified): the B-score is 48.6 (active). For the molecule `Cc1ccc(-n2[nH]c(C)c(/C=N/N3C(=O)c4cccc5cccc(c45)C3=O)c2=O)cc1`, the B-score was 104 (active). The value for `O=C(CCN1CCN(C/C=C/c2ccccc2)CC1)Nc1ccccc1Cl` was “inactive”; that for `CNC(=S)N1CCC(NC(=O)C(Cc2ccc(F)cc2)NC(C)=O)CC1` (stereo unspecified) was “inactive”. `Cc1[nH]n(-c2cccc(Cl)c2)c(=O)c1/C=N/n1c(C)nc2ccccc2c1=O`: the B-score entry was “inactive”. The value for `O=C(Nc1ccccc1)c1nnsc1S(=O)(=O)c1ccc(Cl)cc1` was 33.9 (active).

Take `COc1ccc(-c2nc(CN3CCN(c4ncccn4)CC3)c(C)o2)cc1C`: the B-score entry is “inactive”.

For the molecule `COc1ccc(C2c3ccc(O)cc3Oc3ncn(CCCO)c(=N)c32)cc1OC` (stereo unspecified), the B-score result was “inactive”. Take `CN(Cc1ccccc1)C(=O)CCc1ccccc1`: the B-score entry was “inactive”. Next, `CC(C)OCCCNC(=O)c1ccc(C2SCC(=O)N2Cc2ccco2)cc1` (stereo unspecified): “inactive”. Next, `Cc1n[nH]c(=O)c2c1nnn2Cc1ccc(F)cc1`: “inactive”; `Cc1ccc(OCC(=O)NC(C)c2ccccc2)cc1C` (stereo unspecified): “inactive”.

As to `Cc1ccsc1C1C(C#N)=C(N)OC2=C1C(=O)CC(C)(C)C2` (stereo unspecified), the B-score entry was “inactive”.

As to `OCc1ccc(OCCCOc2cccc3cccnc23)cc1`, the B-score is 27.9 (active). The value for `CN(Cc1nc2ccccc2c(=O)[nH]1)Cc1cc(=O)oc2ccc3ccccc3c12` was “inactive”; that for `COc1ccc(Nc2nc(-c3cccnc3)nc3ccccc23)cn1` was 38.4 (active).

On to `CCCc1[nH]nc2c1C(C1CC=CCC1)C(C#N)=C(N)O2` (stereo unspecified), for which the B-score entry was “inactive”.

Consider `NC(=O)N1CCCC1C(=O)Nc1ccc(Cl)c(Cl)c1` (stereo unspecified), for which the B-score result was “inactive”.

Take `CCCC[C@@H]1CN=C(N)N1CCCC`: the B-score entry is “inactive”. The value for `COc1ccccc1N1CC(C(=O)Nc2nnc(SCC(=O)NC(C)C)s2)CC1=O` (stereo unspecified) was “inactive”.

Take `COc1ccccc1CCNS(=O)(=O)c1cn(C)nc1C`: the B-score entry was “inactive”. Take `CNCC(O)c1ccc(O)c(O)c1` (stereo unspecified): the B-score is 46.8 (active). Regarding `O=[N+]([O-])c1ccc(F)cc1Oc1nc(-c2cccnc2)nc2ccccc12`, the B-score result is “inactive”. The value for `N=C(N)SCc1cccc2ccccc12` was 36.5 (active); that for `CSCc1nnc(NC(=O)c2ccc(S(=O)(=O)N3CCCCC3C)cc2)o1` (stereo unspecified) was “inactive”; that for `O=C(/C=C/c1cccc([N+](=O)[O-])c1)N1CCN(Cc2ccccc2)CC1` was “inactive”. Next, `CCCCN1C(=O)/C(=C/C=C2/C=Cc3ccccc3N2CC)SC1=S`: “inactive”; `COCCNC(=O)C(c1ccc(O)cc1)N(C(=O)CCC(=O)Nc1nccs1)c1ccc(C)cc1` (stereo unspecified): “inactive”; `CCNC(=O)CCc1nc(-c2ccc(C(C)(C)C)cc2)no1`: “inactive”. Take `CCc1noc(C)c1C(=O)NNC(=O)c1ccc(F)cc1`: the B-score entry is “inactive”. For `O=C(COC(=O)/C=C/c1cccc(Cl)c1)NCCc1ccccc1`, the B-score result is “inactive”. The value for `COc1ccc(OC)c(C(=O)c2ccc(Cl)cc2)c1` was 29.4 (active); that for `O=C(/C=C/c1ccc(Cl)c([N+](=O)[O-])c1)c1cccnc1` was “inactive”.

The record behind these values is PubChem BioAssay AID588627 (Johns Hopkins Ion Channel Center, 2011).
